Source: PubChem BioAssay
Dyrk1A ADPGlo = inhibitors of rat Dyrk1A kinase. ADP-Glo luminescence, NFATc1 peptide. inhibition, % at 12.5 µM. 310,000 compounds, 0.43% hits. AID 504441; in the data active means inhibition above about 50%
CAL PDZ FP-1 = blocks peptide binding to human CAL PDZ domain. purified CAL PDZ, TMR-peptide fluorescence polarization, 1 h. inhibition, % at 20 µM. 330,000 compounds, 0.02% hits;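 active means highest replicate inhibition of at least 40%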
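Assay system – tagged CAL PDZ protein CerCALP, purified · Timing – 1 h at RT · Compound – single point, 20 µM · Measured by – fluorescence polarization from S- and P-plane intensities, G-factor corrected · Evaluation – inhibition from polarization loss · Probe or stimulus – TMR reporter peptide T*-PRC34 · Buffer or medium – pH 7.4 phosphate-saline buffer, reducing agent, detergent, IgG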
CAL PDZ FP-2 = inhibitors of human CAL PDZ peptide binding | purified CAL PDZ, TMR-peptide fluorescence polarization, 1 h | inhibition, % at 24.9 µM | 300,000 compounds, 0.92% hits;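 active means mean inhibition of at least 30% with at least half of replicates also reaching 30%; inconclusive means no clear call, values can overlap the other calls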
dFosB act = mouse delta FosB homodimer activation; purified delta FosB, TAMRA-CDK5 oligo fluorescence polarization; percent of positive-control signal above neutral wells; P13346; activation, % at 25 µM; 340,000 compounds, 0.99% hits;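 active means mean activation above about 17%, with every replicate also reaching it, limit read from the data, passing the limit was not always enough; inconclusive means only one of the two conditions met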
Rtt109 Vps75 = inhibitors of Candida albicans Rtt109/Vps75 histone acetyltransferase; purified Rtt109/Vps75, ThioGlo CoA-SH fluorescence, 4 h; 330,000 compounds, 0.16% hits; inhibition, % at 34.9 µM; Q5AAJ8;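 active means inhibition of at least 50% in every replicate; inconclusive means best replicate reaches 50% inhibition but some replicates fall short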
CDK5 inh = inhibitors of human CDK5/p35 kinase; AID 488839; 330,000 compounds, 0.01% hits; inhibition, % at 10 µM; Q00535+Q15078; Recombinant CDK5/p35, ADP-Glo luminescence, 60 min;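 active means highest replicate inhibition of at least 50% and at least 75% of replicates reaching 50%; inconclusive means only one of the two criteria met; inactive means both criteria failed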
Target sequence (Q00535 whole entry, looked up): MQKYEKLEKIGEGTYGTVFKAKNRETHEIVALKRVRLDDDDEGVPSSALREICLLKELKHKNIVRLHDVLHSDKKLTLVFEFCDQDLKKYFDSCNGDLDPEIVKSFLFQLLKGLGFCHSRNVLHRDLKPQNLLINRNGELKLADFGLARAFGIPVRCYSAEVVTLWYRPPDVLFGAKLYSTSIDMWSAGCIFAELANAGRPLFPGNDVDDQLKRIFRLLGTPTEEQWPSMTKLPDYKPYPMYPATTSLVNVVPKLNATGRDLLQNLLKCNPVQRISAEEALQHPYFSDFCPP
Target sequence (Q15078 whole entry, looked up): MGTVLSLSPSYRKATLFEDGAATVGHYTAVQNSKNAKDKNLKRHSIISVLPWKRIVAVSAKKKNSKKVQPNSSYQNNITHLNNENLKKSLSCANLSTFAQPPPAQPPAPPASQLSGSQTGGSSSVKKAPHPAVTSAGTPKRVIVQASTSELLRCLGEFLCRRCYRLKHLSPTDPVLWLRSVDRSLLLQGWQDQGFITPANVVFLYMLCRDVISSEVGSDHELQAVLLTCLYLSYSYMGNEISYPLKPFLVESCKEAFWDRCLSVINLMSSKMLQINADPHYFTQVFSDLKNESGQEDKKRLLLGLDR
Large screens that a line does not name were inactive; ! = a repeat was not active. Shown are actives, neighbours in structure and some others; about 2.2% of the full set was active somewhere.

O=C(/C=C/c1ccncc1)c1ccc(NC(=O)c2ccccc2F)cc1	none
CC1CC(C)(C)NC(=S)N1CCCC(=O)Nc1ccc(F)cc1 (stereo not given)	none
COc1ccc(C)cc1NC(=O)CCCN1C(=O)C(c2ccccc2)Oc2cccnc21 (stereo not given)	none (no result: Dyrk1A ADPGlo, CDK5 inh)
Cc1cc(C)cc(OCC(=O)N/N=C/c2ccco2)c1	none
Nc1nc2c(c(=O)[nH]1)C(c1ccccc1)C1=C(N2)c2ccccc2C1=O (stereo not given)	none
CCN(CC)c1ccc(NC(=O)/C=C\c2ccccc2Cl)cc1	none
Cc1nc2c(ncn2-c2ccccc2)c(=O)n1NC(=O)CN1CCOCC1	none
COc1ccc(C(=O)OC2C(OC)OCC(O)C2O)cc1 (stereo not given)	CAL PDZ FP-2 44.3
COc1ccc(-n2c3c(cc(C#N)c2=O)C(=O)CCC3)cc1	none
O=C1OC(COc2ccc(Br)cc2)CN1c1ccccc1 (stereo not given)	CAL PDZ FP-2 87.1
CCN1/C(=C/c2ccc3cc(C)ccc3[n+]2CC)Sc2cc(C)ccc21	Rtt109 Vps75 82
CCN(CC)S(=O)(=O)c1ccc(N2CCc3cc(OC)c(OC)cc3C2)nc1	CAL PDZ FP-2 50.5
CN(C)C(=S)SCC(=O)Nc1ccc(Cl)cc1Cl	none
CCc1ccc(/C=N/N2CCN(c3ccccn3)CC2)cc1	none (no result: Dyrk1A ADPGlo)
Cc1ccc(CNC(=O)C(c2ccccc2)c2ccccc2)cc1	CAL PDZ FP-2 94
O=c1c2ccccc2c2ccccc2c(=O)n1-c1ccccc1	none (no result: Rtt109 Vps75)
CCc1ccc(NC2=CC(=O)CC(c3ccco3)C2)cc1 (stereo not given)	CAL PDZ FP-2 49.5
CN(C)CCNC(=O)c1ccccc1-c1cc2ccccc2c(=O)o1	none
NC(CO)C(=O)NNCc1ccc(O)c(O)c1O (stereo not given)	Rtt109 Vps75 79.2!
Cc1ccc(CN(Cc2cc3cccc(C)c3[nH]c2=O)C(=S)NCCCN(C)C)cc1	none
COc1ccc(N(C(=O)c2snc(C(N)=O)c2N)C(C(=O)NC2CCCC2)c2cccs2)c(OC)c1 (stereo not given)	none
O=C(COC(=O)CN1C(=O)c2ccccc2C1=O)Nc1ccc(S(=O)(=O)N2CCCC2)cc1	CAL PDZ FP-2 35.4 (no result: CAL PDZ FP-1)
O=C1CCCCCC1C1(O)C(=O)Nc2ccc(Br)cc21 (stereo not given)	CAL PDZ FP-2 57
Cc1cc2oc(=O)cc(-c3ccccc3)c2c(C)c1-c1ccc(C(F)(F)F)cc1	none
CCOc1ccccc1C(=O)NC(C(=O)N(C)Cc1ccc2c(c1)OCO2)C(C)C (stereo not given)	none (no result: CAL PDZ FP-2)
OC(CNc1ccnc2cc(Cl)ccc12)CNC1CCCCC1 (stereo not given)	dFosB act 25.5
CCCCCCC(=O)Nc1nc(C)c(-c2csc(Nc3ccc(Cl)cc3)n2)s1	Dyrk1A ADPGlo 56.7
Cc1cccc(-c2nnc(SCC(=O)NC3CCCC3)o2)c1	CAL PDZ FP-2 86
O=C1Cc2ccccc2Sc2c(OCCN3CCCCC3)cccc21	Rtt109 Vps75 55 (no result: Dyrk1A ADPGlo)
CC1=C(C)/C(=N\OS(=O)(=O)c2ccccc2)C=CC1=O	Rtt109 Vps75 147.3
Cc1ccc(SCC(=O)OCC(=O)N(CC(C)C)c2c(N)n(Cc3ccccc3)c(=O)[nH]c2=O)c(C)c1	none
CCCc1cc(=O)[nH]c(SCC(=O)NN(c2ccccc2)c2ccccc2)n1	none (no result: CAL PDZ FP-2)
O=C(NCc1cccnc1)C1CCCN(S(=O)(=O)c2ccccc2)C1 (stereo not given)	none
O=C(O)/C=C/C(=O)Nc1ccc2c(c1)C(=O)c1ccccc1C2=O	CAL PDZ FP-2 98 (no result: Dyrk1A ADPGlo)
COC(=O)C1N2C(=O)[C@@H](NC(=O)COc3ccccc3)[C@H]2SC1(C)C (stereo not given in full)	none (no result: Dyrk1A ADPGlo)
CN(C)CCCN(C(=O)c1ccc(S(=O)(=O)N2CCc3ccccc3C2)cc1)c1nc2c(F)cc(F)cc2s1	dFosB act 37.4
CN(C)C(CNC(=O)c1cccc(S(=O)(=O)Nc2ccccc2Cl)c1)c1ccco1 (stereo not given)	CAL PDZ FP-2 32 (no result: Dyrk1A ADPGlo)
CCOC(=O)c1ccc(NC(=O)NC2CC3CCC(C2)N3Cc2nnnn2C(C)(C)C)cc1 (stereo not given)	none (no result: Rtt109 Vps75)
COCCCn1c(=O)c2sccc2n2c(CCCC(=O)NCc3ccc(F)cc3)nnc12	none
CCCNC(=O)CCc1c(C)nc2nc(-c3cc(OC)cc(OC)c3)nn2c1C	CAL PDZ FP-2 46
CCCCNCc1cc(OC)c(OCC(N)=O)cc1Br	none
CC(C)CC1C(=O)N(Cc2cn(CC3CCCCC3)nn2)CCS(=O)(=O)N1Cc1ccc(-c2cccc(C#N)c2)cc1 (stereo not given)	none (no result: Dyrk1A ADPGlo)
Cn1c(N=Nc2ccc(N3CCOCC3)cc2)[n+](C)c2ccccc21	dFosB act 40
